The list is not random: actives were taken first. Their share in the collection is about 1.4%.
Furin inh = human furin inhibitors, primary screen, biochemical, fluorescence intensity; purified furin, fluorogenic substrate cleavage; P09958; 220,000 compounds, 0.061% hits; inhibition, % at 20 µM or 30 µM; in the data active = inhibition above about 25%
hK5 inh = human KLK5 protease inhibitors, primary screen, biochemical, 1536-well; Kallikrein-5 (Homo sapiens), Q9Y337; recombinant hK5, fluorogenic AMC substrate cleavage; inhibition, % at 5 µM; 210,000 compounds, 0.59% hits; AID 873, 2007;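 active = inhibition of 40% or more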;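 note: 0% = enzyme controls without compound and 100% = no-enzyme blanks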
FXIa inh = human FXIa protease inhibitors, primary screen, biochemical, 1536-well; Coagulation factor XI (Homo sapiens), P03951; purified FXIa, Boc-Glu-Ala-Arg-AMC fluorogenic substrate; inhibition, % at 5 µM; 220,000 compounds, 0.14% hits; AID 798, 2007;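 active = inhibition of at least 40%; inactive = inhibition below 40%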;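 note: fluorescence of freed AMC excited at 355 nm; 0% = enzyme without compound and 100% = no enzyme blank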
Thrombin inh = human alpha-thrombin inhibitors, primary screen, counter-screen for coagulation protease inhibitor project, biochemical, 1536-well, fluorogenic AMC substrate; Prothrombin (Homo sapiens), P00734; Boc-VPR-AMC fluorogenic substrate cleavage; inhibition, % at 5 µM; 220,000 compounds, 0.26% hits;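 active = inhibition at or above 40%; inactive = inhibition below 40%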;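 note: 0% = enzyme with no compound and 100% = wells without enzyme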
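System: human alpha-thrombin protein; Compound dosing: one concentration per compound, 5 µM, with 0.2% DMSO; Timing: reaction at room temperature; Technique: AMC fluorescence, 355/460 nm; Controls: enzyme without compound as high, wells lacking enzyme as low.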
FXIIa inh = human FXIIa protease inhibitors, primary screen, biochemical, 1536-well; Coagulation factor XII (Homo sapiens), P00748; purified FXIIa, Boc-QGR-AMC fluorogenic substrate, 2 h; inhibition, % at 5 µM; 220,000 compounds, 0.3% hits; in the data active = inhibition above about 40%;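 note: 0% = enzyme with no compound and 100% = blank without enzyme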
Target sequence (P00748 20-372 limits assumed): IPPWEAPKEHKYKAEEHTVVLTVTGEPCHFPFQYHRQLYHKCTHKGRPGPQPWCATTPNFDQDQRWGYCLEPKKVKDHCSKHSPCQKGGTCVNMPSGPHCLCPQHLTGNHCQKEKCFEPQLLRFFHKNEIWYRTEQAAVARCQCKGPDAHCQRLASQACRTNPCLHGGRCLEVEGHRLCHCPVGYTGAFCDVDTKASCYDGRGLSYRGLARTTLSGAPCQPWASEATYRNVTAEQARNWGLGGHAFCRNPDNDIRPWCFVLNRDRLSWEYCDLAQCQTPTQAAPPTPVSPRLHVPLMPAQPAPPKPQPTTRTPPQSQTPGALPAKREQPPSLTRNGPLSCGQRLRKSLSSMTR
Target sequence (P00748 373-615 limits assumed): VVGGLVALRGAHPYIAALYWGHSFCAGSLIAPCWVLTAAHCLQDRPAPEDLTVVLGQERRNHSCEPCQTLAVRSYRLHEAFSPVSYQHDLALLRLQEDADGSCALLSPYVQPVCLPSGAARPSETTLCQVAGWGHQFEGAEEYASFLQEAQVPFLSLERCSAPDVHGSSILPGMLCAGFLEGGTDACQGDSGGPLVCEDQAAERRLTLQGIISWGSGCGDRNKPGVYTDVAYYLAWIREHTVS
m-calpain inh = inhibitors of pig calpain II, primary screen, biochemical, fluorogenic peptide substrate, 1536-well | 220,000 compounds, 0.37% hits | purified calpain II, 30 min | AID 1236, 2008 | inhibition, % at 16 µM;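 active = inhibition above about 50%, limit read from the data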
Starred values were filed as active, the others as inactive; i = inactive; · = not tested or not shown.

SMILES | Furin inh | hK5 inh | FXIa inh | Thrombin inh | FXIIa inh | m-calpain inh
Cc1ccc(CN2CCN(/N=C\c3cccc([N+](=O)[O-])c3)CC2)cc1 | -26.7 | -1.0 | 1.9 | -7.7 | 5.3 | 3.6
C=CCOc1ccc(/C(O)=C2/C(=O)C(=O)N(CCCN3CCOCC3)C2c2ccccc2)cc1 (stereo unspecified) | -22.4 | · | · | · | · | ·
Cc1ccc(C(=O)Nc2ccc3c(c2)OCCO3)o1 | -17.6 | -4.8 | 8.7 | 6.7 | 28.4 | -1.5
O=C1CC(Sc2ccc(Cl)cc2)C(=O)N1c1ccc2c(c1)OCCO2 (stereo unspecified) | -4.9 | 53.1* | 43.9* | 37.1 | 16.9 | 21.6
COc1c(N2CCN(C(=S)Nc3ccccc3)C(C)C2)c(F)cc2c(=O)c(C(=O)O)cn(C3CC3)c12 (stereo unspecified) | -23.3 | -24.7 | 2.8 | 4.5 | 10.7 | -148.8
O=S(=O)(NC1CCCCC1NCc1ccco1)c1ccccc1 (stereo unspecified) | -12.8 | -7.3 | -18.0 | -3.0 | 2.9 | -33.7
Cc1cccc(C)c1-n1cccc1/C=C1\SC(=S)N(c2cccc(C(=O)O)c2)C1=O | -12.9 | · | 8.9 | 3.1 | 14.1 | 110.5*
CCC1=C(OC(=O)N(CC)CC)N2C(=O)OC(=NCCOC)[C@]2(Cc2ccccc2)[C@H]2C1=CC[C@H]1C(=O)N(CC)C(=O)[C@H]12 | -30.8 | -1.0 | -1.7 | -0.1 | 4.0 | -28.1
N#Cc1nc(COc2ccc(F)cc2)oc1NCCN1CCOCC1 | -20.1 | -26.1 | -11.2 | -15.4 | -6.8 | 14.1
COc1ccc(-n2c(C)nn(C)c2=O)cc1 | -20.8 | -10.2 | 5.7 | 0.7 | 12.9 | -0.9
CCOC(=O)c1ccc(NC(=O)c2ccc3c(c2)OCO3)cc1 | -19.5 | 2.3 | -1.2 | 0.2 | 10.8 | 3.2
O=C(O)c1ccc(N/N=C/c2ccc(OC(=O)c3cccc(Cl)c3)cc2)cc1 | -9.6 | 4.8 | 0.5 | -2.4 | 8.9 | 54.6*
Cc1ccccc1NC(=S)N(CCc1c(C)[nH]c2ccc(F)cc12)Cc1cccnc1 | -23.0 | 1.9 | 0.2 | -2.2 | 10.5 | 63.5*
CC(C)(C)C(=O)Cn1ncc(NC2CC2)c(Br)c1=O | -32.3 | -1.9 | -10.8 | 0.4 | -5.6 | 20.3
CSc1cccc(NC(=O)CSc2ccc(Cl)cc2)c1 | -12.4 | -0.8 | -0.2 | -1.1 | 13.1 | 51.3*
CCCN(CCC)S(=O)(=O)c1ccc(C(=O)NNc2nc(-c3ccccc3)c3cc(Br)ccc3n2)cc1 | -30.4 | -67.9 | 65.6* | 2.9 | 9.7 | -50.4
CCc1ccc2[nH]c(O)c(N=Nc3nc(-c4ccccc4)cs3)c2c1 | -19.4 | -27.1 | 4.6 | 3.7 | 14.8 | -47.0
O=C(O)c1cc(NN=Nc2ccc(Br)cc2)cc([N+](=O)[O-])c1 | -1.0 | 2.8 | 6.5 | 5.3 | 10.3 | 60.3*
COc1ccc(C(=O)NC(=S)Nc2cccc(Cl)c2N2CCOCC2)cc1[N+](=O)[O-] | -8.9 | 42.4* | 8.1 | 2.3 | 15.0 | -9.9
O=C(NCCN1C(=O)C2C3C=CC(C3)C2C1=O)NCc1ccccc1 (stereo unspecified) | -20.7 | -2.1 | -7.4 | -2.7 | -2.2 | 20.5
COc1ccc(Cc2nnc(NC(=O)CSc3ccccc3)s2)cc1OC | -2.1 | -15.9 | 4.2 | -6.2 | 13.0 | -6.3
CC(C)(C)C(=O)Cn1nnc(-c2ccc(C(F)(F)F)cc2)n1 | -10.7 | -3.4 | 0.0 | 0.3 | 8.1 | -11.0
Cc1nnc(NC(=O)CSC2CCCCC2)s1 | -22.8 | -25.6 | -6.6 | -9.6 | 4.5 | 3.2
Cc1nc(NCCc2ccccc2F)c(C#N)c(C)c1[N+](=O)[O-] | -17.5 | 24.7 | 14.1 | 45.9* | 25.2 | 16.4
COc1ccc(Cl)cc1NC(=O)Nn1cnnc1 | -18.7 | 5.3 | -20.4 | -5.3 | 4.3 | -1.5
SMILES | Furin inh | hK5 inh | FXIa inh | Thrombin inh | FXIIa inh | m-calpain inh
O=C1CC(N2CCC(c3nc4ccccc4o3)CC2)C(=O)N1Cc1cccs1 (stereo unspecified) | 26.6* | 12.8 | 6.7 | 2.5 | 15.6 | -5.5
Cc1nn2c(CN(C(=O)CN3CCOCC3)c3ccccc3)nnc2c2ccccc12 | -3.0 | 29.8 | 26.2 | 9.7 | 42.1* | 25.9
O=C1OC(c2ccccc2)C2(CCCC2)C(=O)C12CCCC2 (stereo unspecified) | -15.3 | 5.5 | 2.3 | -2.0 | -1.7 | -13.5
Cn1nnnc1SCC(=O)N1CCc2ccccc2C1 | -25.4 | 59.4* | 11.4 | 24.5 | 35.4 | 6.7
O=[N+]([O-])c1cccc(C=Nc2cc3c(cc2Br)OCCO3)c1 | -19.9 | 50.6* | 7.9 | 12.4 | -5.8 | 23.3
O=C(NC1CCSC1=O)c1ccccc1 (stereo unspecified) | -20.7 | -14.7 | -6.3 | -5.1 | 6.3 | -11.8
CC1=C(C(=O)OCC2CCCO2)C(c2ccc(C)o2)C2=C(CC(c3ccc(N(C)C)cc3)CC2=O)N1 (stereo unspecified) | -6.0 | -1.6 | -0.6 | 4.3 | 10.9 | 99.3*
O=C(CCCCn1c(=O)c2ccccc2n(CC(=O)NC2CCCC2)c1=O)NCc1ccco1 | -22.3 | 0.4 | -11.7 | -9.2 | -13.6 | 68.4*
Cc1ccc(/C=N\Nc2nc3ccc(Cl)cc3[nH]2)o1 | -6.2 | -79.0 | 19.7 | 4.1 | 51.7* | 13.6
C=CCOc1ccc(CNC(C)(C)CO)cc1OC | -10.6 | 17.9 | 2.4 | -4.1 | 7.4 | 18.3
C(=N\Nc1nc(-c2ccccc2)cs1)/c1cccnc1 | -10.0 | 6.5 | 13.0 | 2.9 | 7.2 | 24.5
Cc1ccc(Cn2nc(C)c(NC(=O)c3nn(C)cc3Cl)c2C)cc1 | 25.4* | -8.1 | 6.6 | 3.9 | 12.6 | 10.5
COc1cc(S(=O)(=O)N(Cc2cccs2)CC2CCCO2)ccc1-n1cnnn1 (stereo unspecified) | -12.8 | 3.8 | 3.5 | -1.9 | 13.1 | 0.5
c1cncc(-c2csc(NCc3ccco3)n2)c1 | -9.5 | 11.2 | 15.3 | 1.4 | 45.7* | 30.0
CCOC(=O)c1c(/N=C/C2=C(O)CCCC2=O)sc2c1CCCC2 | 14.9 | -2.0 | 0.7 | -5.2 | 6.3 | 4.2
Cc1cc(C)c(NC(=O)CSc2nc3[nH]ncc3c(=O)[nH]2)c(C)c1 | -20.4 | -2.4 | -5.3 | -7.6 | 5.5 | -11.5
N/C(=N\S(=O)(=O)c1ccccc1)c1ccc([N+](=O)[O-])cc1 | -6.7 | 8.4 | -8.9 | 47.7* | 9.0 | 21.9
Cc1cc(C)c(C#N)c(SCc2ccc([N+](=O)[O-])cc2)n1 | -7.2 | 23.0 | 10.3 | 10.1 | 40.9* | 29.1
Cc1nc2c(cnn2-c2ccc(Cl)cc2)c(=O)n1-c1ccc(N2CCC(C)CC2)cc1 | -12.5 | 53.8* | 13.8 | 17.1 | 17.0 | 3.0
C/C(=N\OC(=O)C1CC1)C1CC1c1ccc(F)cc1 (stereo unspecified) | -13.1 | 52.3* | 33.2 | 30.8 | 33.2 | 19.0
O=C(CNCc1cccnc1)Nc1cc(C(F)(F)F)ccc1N1CCOCC1 | -18.4 | 1.0 | 3.2 | -1.9 | 6.1 | -22.3
Cc1occc(=O)c1OC(=O)Nc1ccc(Cl)c(Cl)c1 | -7.1 | 47.5* | 39.2 | 26.6 | 4.6 | 23.4

Screens: PubChem BioAssay, several laboratories
